Rows were chosen to be rich in hits. Some 2.4% of all compounds tested hit in one or more screens of this group.
A3A deaminase: human APOBEC3A DNA deaminase inhibition; recombinant A3A, FAM/TAMRA ssDNA deamination fluorescence; inhibition, % at 20 µM; actives 0.41% (n = 330,000); P31941; AID 493011;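 active means at least 40% inhibition at 20 µM here, with at most 30% in a related deaminase screen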;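 further: plate controls were A3A with DMSO for no effect and wells lacking A3A enzyme for full effect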
Target sequence (P31941 whole entry, looked up): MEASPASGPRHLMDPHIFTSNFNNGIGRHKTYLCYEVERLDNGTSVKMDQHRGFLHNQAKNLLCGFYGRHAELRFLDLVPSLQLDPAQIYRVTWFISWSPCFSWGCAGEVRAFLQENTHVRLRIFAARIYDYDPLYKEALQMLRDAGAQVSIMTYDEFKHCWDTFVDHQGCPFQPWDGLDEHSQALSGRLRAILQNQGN
APOBEC3G inh: APOBEC3G (human) deaminase inhibition; recombinant A3G, ssDNA deamination FAM/TAMRA fluorescence; Q9HC16; inhibition, % at 20 µM; actives 0.28% (n = 330,000);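 active means inhibition of at least 40% at 20 µM, with no more than 30% in the related APOBEC3A deaminase screen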;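 further: plate controls were DMSO wells with A3G for no effect and wells lacking A3G enzyme for full effect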
Target sequence (Q9HC16 whole entry, looked up): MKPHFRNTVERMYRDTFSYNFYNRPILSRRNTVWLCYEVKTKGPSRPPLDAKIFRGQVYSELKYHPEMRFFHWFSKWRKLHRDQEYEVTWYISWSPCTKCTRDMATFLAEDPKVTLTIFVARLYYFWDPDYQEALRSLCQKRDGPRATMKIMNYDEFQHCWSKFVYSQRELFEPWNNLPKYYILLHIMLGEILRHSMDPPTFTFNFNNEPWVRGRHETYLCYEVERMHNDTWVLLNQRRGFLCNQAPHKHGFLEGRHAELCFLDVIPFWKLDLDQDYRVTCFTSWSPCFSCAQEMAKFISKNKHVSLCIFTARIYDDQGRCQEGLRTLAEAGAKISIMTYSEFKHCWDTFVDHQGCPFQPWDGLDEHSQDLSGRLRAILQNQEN
HKDC1 inh: inhibitors of human hexokinase HKDC1. inhibition, % at 20 µM. recombinant HKDC1, G6PDH/diaphorase resazurin coupled fluorescence. actives 0.16% (n = 340,000). Q2TB90;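 active means inhibition above about 35% when tested at 20 µM, limit read from the data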;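 further: plate controls were DMSO wells with enzyme for no effect and DMSO wells lacking enzyme for full effect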
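Assay system: recombinant HKDC1 hexokinase; detection: coupled resazurin fluorescence, excitation 525 nm, emission 613 nm; benchmarks: DMSO-plus-enzyme-mix negative control, buffer-substituted positive control; compound dosing: single 20 µM dose; schedule: 90 min at room temperature in dark; also added: glucose plus 1 mM ATP as hexokinase substrates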
PfM18AAP inh: PfM18AAP enzyme inhibition | actives 1.2% (n = 290,000) | inhibition, % at 7.35 µM | recombinant PfM18AAP, H-Glu-NHMec fluorogenic cleavage;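 active means inhibition above the campaign mean inhibition over all tested compounds plus 3 SD, cut at about 28% in these data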;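 further: 0% = plate median of test compound wells and 100% = 2 mM ZnCl2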
PfGluPho inh: PfG6PD (Plasmodium falciparum) enzyme inhibition | PfGluPho enzyme, NADPH resazurin-diaphorase fluorescence | inhibition, % at 20 µM | actives 0.78% (n = 350,000);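 active means inhibition reaching at least a set limit at 20 µM in the primary screen, cut at about 59% in these data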;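 further: 0% = DMSO wells with substrate and 100% = DMSO wells lacking glucose-6-phosphate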
SUMO HTRF inh: inhibitors of human SUMOylation (UBC9) | P63279 | HTRF SUMOylation assay, SAE1/SAE2 + UBC9, in vitro | inhibition, % at 35 µM | actives 0.36% (n = 290,000) | AID 2006; in the data active means inhibition above about 50%, passing the limit was not always enough
Target sequence (P63279 whole entry, looked up): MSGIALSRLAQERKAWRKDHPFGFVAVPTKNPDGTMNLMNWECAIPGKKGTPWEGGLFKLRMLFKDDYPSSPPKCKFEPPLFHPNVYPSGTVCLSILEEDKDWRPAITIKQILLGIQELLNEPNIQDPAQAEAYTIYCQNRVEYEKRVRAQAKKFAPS
A3A conf: confirmation of human APOBEC3A DNA deaminase inhibitors; AID 493151; inhibition, % at 20 µM; actives 63% (n = 1,400); shares compounds with A3A deaminase; recombinant A3A, ssDNA deaminase UDG fluorescence assay;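 active means inhibition reaching a set limit, 80% of the first screen's cutoff, at 20 µM in any replicate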;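 further: plate controls were DMSO wells with A3A for no effect and wells lacking A3A enzyme for full effect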
UDG A3A counter: inhibits UDG, flagging false APOBEC3A inhibitors; shares compounds with A3A deaminase; UDG counterscreen, FAM/TAMRA uracil oligo fluorescence; inhibition, % at 20 µM; 1,000 tested, under 10 active; AID 504714; call rule not given here
The depositor's hits bear a star; nt = not tested or not shown.

SMILES | A3A deaminase | APOBEC3G inh | HKDC1 inh | PfM18AAP inh | PfGluPho inh | SUMO HTRF inh | A3A conf | UDG A3A counter
O=C(Nc1nc2c(s1)CCc1ccccc1-2)c1ccco1 | -0.9 | -3.2 | 16.9 | -2.1 | 51.3 | 1.5 | nt | nt
O=C(O)/C=C\c1cc2c(cc1[N+](=O)[O-])OCO2 | 3.1 | 19.5 | -7.3 | 18.6 | -3.1 | 8.3 | nt | nt
O=C(Nc1ccc(F)cc1F)c1noc2c1CCC2 | 49.8* | 14.7 | -0.6 | -1.5 | -9.6 | 6.4 | 32.9* | nt
COc1cccc(NC(=O)CN(C)C(=O)CNC(=O)c2ccccc2F)c1 | -2.3 | 8.9 | -4.1 | -3.1 | 3.8 | 16.9 | nt | nt
Cc1ccc(S(=O)(=O)N2CCCC2C(=O)Nc2nccs2)cc1 (stereo unspecified) | -2.5 | -4.2 | -5.0 | -3.2 | 9.6 | 2.7 | nt | nt
Cc1ccc(S(=O)(=O)/N=C2/NC(=O)/C(=C/c3ccc(Br)o3)S2)cc1 | 51.7* | -5.9 | 3.9 | -3.3 | -17.2 | 12.6 | -4.6 | 0.9
C[n+]1ccccc1N1CCN(c2ccccc2Cl)CC1 | 60.2* | 27.7 | -6.6 | 3.5 | -5.2 | -0.9 | 26.0 | nt
CCn1ccnc1[C@@H]1C[C@H]2CN(Cc3cccc(Cl)c3)C(=O)[C@]23CCCN13 | -0.8 | -2.5 | 4.7 | 0.0 | 6.2 | 0.6 | nt | nt
CSc1ccc(NC(N)=S)cc1 | -5.4 | -7.5 | 11.2 | 0.1 | 1.2 | 2.7 | nt | nt
O=C(CCc1nc(-c2ccccc2F)no1)Nc1cccnc1 | -0.6 | -3.6 | 4.8 | -5.5 | -1.3 | -3.1 | nt | nt
COc1ccc(CNC(=O)CSc2nnc(C)n2-c2ccc(F)cc2)cc1 | 0.1 | -1.9 | 9.1 | -3.5 | 6.6 | 0.1 | nt | nt
CCN1C(=NCc2ccc(OC)cc2)N[C@@H](c2ccccc2)[C@H](C(=O)OC)[C@H]1C | 40.9* | 8.2 | -1.6 | nt | 3.4 | nt | 56.1* | -2.2
Cc1c[n+](C)ccc1CC1C([N+](=O)[O-])=C[N-]c2ncnn21 (stereo unspecified) | nt | nt | -6.2 | 21.2 | 6.3 | -2.4 | nt | nt
O=C(CN1C(=O)S/C(=C\c2ccc(-c3cc(C(=O)O)ccc3Cl)o2)C1=O)Nc1ccc2c(c1)OCO2 | 49.7* | -3.4 | nt | 1.7 | nt | 83.9* | 3.1 | 4.0
CC(=O)Nc1ccc(NS(=O)(=O)c2cc(Cl)ccc2Cl)cc1 | -0.6 | -3.5 | -9.8 | -7.6 | -17.2 | -10.3 | nt | nt
CCOc1ccc(C2=Nn3c(nnc3-c3ccccc3OC)SC2)cc1 | nt | nt | 0.4 | 2.2 | 5.6 | 5.5 | nt | nt
Cc1n[nH]c(C)c1S(=O)(=O)N1CCC(C(=O)N2CCn3c2nc2ccccc23)CC1 | 98.4* | -3.5 | 3.8 | 3.6 | 6.2 | 7.2 | -5.8 | -3.6
COc1ccc(N(CC(=O)NCC(C)C)S(=O)(=O)c2ccccc2)cc1 | 40.7* | 8.6 | -14.9 | 2.9 | 12.2 | 20.6 | 10.1 | nt
COc1ccccc1-c1sc2cc3c(cc2c1C#CCO)OCO3 | -4.8 | -9.7 | 2.7 | nt | 16.1 | nt | nt | nt
COC(=O)C1=CO[C@@H](O[C@@H]2O[C@H](CO)[C@@H](O)[C@H](O)[C@H]2O)C2C(CO)=CCC12 (stereo partly specified) | -6.0 | -8.7 | -5.4 | nt | 18.9 | nt | nt | nt
COc1ccc(CC(=O)N/N=C/c2ccc(-c3cccc(C(=O)O)c3)o2)cc1OC | 41.8* | 5.7 | -0.6 | 6.9 | 10.8 | 18.5 | 24.7 | nt
O=c1oc(-c2ccccc2)nc2sc3c(c12)CCC3 | 56.2* | 22.2 | -1.4 | -4.9 | 9.4 | 23.0 | 35.0* | -3.1
O=C(NC1CC1)c1ccc(S(=O)(=O)NC2CCCCCC2)cc1 | -0.3 | -0.5 | -11.6 | -0.4 | -4.5 | -11.7 | nt | nt
COc1ccc(CNC(=O)c2csc3c2CCCC3)cc1 | -4.1 | -11.0 | 7.4 | nt | 13.2 | nt | nt | nt
CSc1nc2ncnc(N)c2[nH]1 | -0.8 | -3.5 | 0.3 | -7.1 | -5.7 | 8.4 | nt | nt
SMILES | A3A deaminase | APOBEC3G inh | HKDC1 inh | PfM18AAP inh | PfGluPho inh | SUMO HTRF inh | A3A conf | UDG A3A counter
Cc1cc(C)cc(N2CC(c3nc4ccccc4n3C)CC2=O)c1 (stereo unspecified) | 58.4* | 21.4 | -6.7 | -5.8 | 11.4 | -8.2 | 45.9* | -0.8
O=c1oc(/C=C/c2ccc([N+](=O)[O-])s2)nc2ccccc12 | 43.1* | 4.1 | 13.9 | 7.8 | 14.3 | 9.3 | 33.0* | nt
O=C(O)C(c1ccccc1)N1C(=O)c2ccccc2C1=O (stereo unspecified) | 0.5 | 2.9 | -5.0 | -0.3 | -8.4 | -5.1 | nt | nt
COc1ccc(NC(=O)C2CCCN(C(=O)c3ccc(Cl)cc3)C2)cc1Cl (stereo unspecified) | 1.1 | -4.4 | 5.3 | nt | -1.9 | nt | nt | nt
COc1ccc(-c2cc(N3C(=O)Nc4ccccc4N3O)n[nH]2)cc1OC | -1.1 | -5.2 | -6.6 | -2.2 | -5.6 | 1.3 | nt | nt
CCOC(=O)C1CCN(S(=O)(=O)c2ccc3c(c2)CC(=O)N3C)CC1 | 51.6* | 27.8 | 10.5 | -3.2 | 1.6 | 9.8 | 54.9* | -4.3
COC(=O)CCC(=O)OC1(C)C(=O)C=C2C=C(C3CC3)N(C3CCCCC3)C=C2C1=O (stereo unspecified) | 47.5* | -9.2 | 12.3 | nt | 45.9 | 28.0 | -5.2 | -1.5
COc1ccc(N(C)C(=O)Nc2ccc3nsnc3c2)cc1 | nt | nt | 3.1 | 11.6 | -6.7 | 102.7 | nt | nt
Cc1ccccc1/C=C/c1cc[n+](C)cc1 | 58.6* | 19.1 | 1.6 | -8.0 | 11.0 | 13.7 | 72.7* | -2.6
O=C(COc1ncnc2ccccc12)Nc1cc([N+](=O)[O-])ccc1Cl | 1.5 | -2.6 | 9.3 | 1.6 | -20.6 | 31.7 | nt | nt
O=C(Nc1ccc2cccnc2c1)c1ccc(Br)cc1 | -9.0 | -5.9 | -1.7 | -14.6 | 26.5 | 5.4 | nt | nt
O=C(COc1ccccc1/C=C1/NC(=O)NC1=O)Nc1ccccc1 | 46.1* | 10.2 | -11.1 | 3.7 | 0.2 | 2.7 | 68.2* | -3.6
COCCOC(=O)c1[nH]c2c(c1C)C(=O)CC(c1ccco1)C2 (stereo unspecified) | 55.6* | 28.3 | 3.4 | -4.5 | 11.1 | 4.8 | 45.3* | -3.4
O=[N+]([O-])c1ccccc1/C=N/NC1=NCCN1 | 50.3* | 18.7 | -6.4 | nt | 5.7 | nt | 63.6* | 5.2
C[n+]1cc(-c2ccccc2)n2c1CCCCC2 | 53.3* | 8.7 | -9.7 | 3.8 | 3.2 | 8.7 | 67.0* | -2.6
CN(C)c1ccc(/C=N/NC(=O)CCCO)cc1 | -3.8 | -8.7 | -9.6 | 2.2 | -2.4 | 13.2 | nt | nt
N=c1c(C(=O)NC2CCCC2)cc2c(=O)n3ccccc3nc2n1C1CCCC1 | 0.1 | -7.8 | 3.8 | 5.1 | 21.5 | 28.8 | nt | nt
CCOC(=O)C1CCN(C(=O)C(C)Sc2nnc3ccccn23)CC1 (stereo unspecified) | 59.5* | -0.9 | -4.0 | nt | -15.5 | nt | 6.7 | 2.8
COc1ccc(CN2CCCC(C(=O)N3CCCC3)C2)c(OC)c1 (stereo unspecified) | -1.4 | -4.3 | -1.2 | -11.5 | 1.6 | 10.9 | nt | nt
Cn1c(=O)c2c(ncn2Cc2ccc(Cl)cc2)n(C)c1=O | 1.7 | -5.2 | -9.4 | 8.1 | 9.1 | 7.5 | nt | nt
CC(C)CCOCC(O)CCC(=O)NNC(=S)Nc1ccccc1 (stereo unspecified) | 92.1* | -3.6 | -6.2 | 8.2 | -9.9 | 27.4 | -3.9 | 1.5

Compound activity deposited in PubChem BioAssay by several laboratories.
